Compound activity from PubChem.
Shown are actives, neighbours in structure and some others; about 1.2% of the full set was active somewhere.
ASAP1 GAP inh – ASAP1 ArfGAP inhibition | Q9ULH1 | ASAP1-stimulated ARF1 GTP hydrolysis, GDP FP detection | inhibition, % at 16.5 µM | 360,000 tested, 0.19% active | AID 624377; in the data active means inhibition above about 25%
Target sequence (Q9ULH1 325-724 limits assumed): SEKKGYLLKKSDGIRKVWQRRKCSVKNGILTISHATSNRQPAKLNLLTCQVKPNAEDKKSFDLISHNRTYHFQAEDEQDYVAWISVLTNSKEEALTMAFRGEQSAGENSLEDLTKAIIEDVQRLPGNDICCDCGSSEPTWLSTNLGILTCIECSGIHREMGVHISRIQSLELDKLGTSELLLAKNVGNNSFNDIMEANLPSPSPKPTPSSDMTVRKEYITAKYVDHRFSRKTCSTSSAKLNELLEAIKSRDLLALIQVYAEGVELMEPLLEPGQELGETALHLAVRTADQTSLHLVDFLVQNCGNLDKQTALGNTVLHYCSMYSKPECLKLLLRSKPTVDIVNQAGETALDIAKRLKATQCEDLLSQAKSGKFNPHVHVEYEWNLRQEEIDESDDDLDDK
procasp7 counter – counter-screen for procaspase-3 activators: activators of human procaspase-7. recombinant procaspase-7, Ac-DEVD-pNA absorbance 405 nm; D23A/D198A/D206A triple mutant, cannot self-cleave; scale: DMSO 0, 5 µM enzyme 100. activation, % at 8.5 µM. AID 463210. 330,000 tested, 0.093% active;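 active means percent activation above the screen-wide mean plus 3 SD, cut at about 25% in these data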
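Assay system: Uncleavable procaspase-7 mutant enzyme / Input: 2 µM procaspase-7 mutant as dispensed / Dosing: single nominal 8.5 µM compound dose, 0.8% DMSO final / Timing: 1 h enzyme–compound preincubation and 2 h substrate reaction, both 25 °C / Detection: p-Nitroaniline absorbance at 405 nm, read at 0 and 120 min / Replication: singlicate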
proCasp3 act – activators of human procaspase-3; P42574; recombinant procaspase-3 D3A, Ac-DEVD-pNA absorbance 405 nm; activation, % at 8.5 µM; 330,000 tested, 0.11% active;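 active means activation above the mean of all tested compounds plus 3 SD, cut at about 21% in these data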
Target sequence (P42574 whole entry D9A/D28A/D175A): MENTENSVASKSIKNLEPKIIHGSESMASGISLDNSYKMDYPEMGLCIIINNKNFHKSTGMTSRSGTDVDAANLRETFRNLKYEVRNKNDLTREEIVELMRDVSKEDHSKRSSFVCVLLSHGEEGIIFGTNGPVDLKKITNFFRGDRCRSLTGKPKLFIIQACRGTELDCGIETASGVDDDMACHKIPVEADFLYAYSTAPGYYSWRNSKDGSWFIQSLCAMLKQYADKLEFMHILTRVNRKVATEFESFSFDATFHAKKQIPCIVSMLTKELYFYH
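Test system: Procaspase-3 D3A mutant, all three cleavage aspartates alanine | Dosing: Single dose, 8.5 µM nominal compound, 0.8% DMSO | Schedule: 1 h preincubation, 2 h reaction | Technique: 405 nm absorbance of p-nitroaniline, reads at 0 and 120 min | Repeats: One well per compound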
ARFGAP1 inh – rat ARFGAP1 inhibition | Q62848 | Arfgap1-stimulated ARF1 GTP hydrolysis, GDP FP detection | inhibition, % at 16.5 µM | 360,000 tested, 0.26% active;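 active means inhibition above a per-plate limit, mean inhibition of low control wells plus 3 SD, cut at about 25% in these data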
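Material – truncated rat Arfgap1 GAP domain · Buffer or medium – HEPES-based buffer, pH 7.5 · Reagent – human ARF1(Δ1-17)-GTP substrate · Dosing – 16.5 µM single point, 1.26% DMSO · Schedule – GTP hydrolysis reaction 2 h at 25 °C · Technique – GDP detection by fluorescence polarization · Benchmarks – No-Arfgap1 wells (100%) versus DMSO full-reaction wells (0%) · Repeats – single replicate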
Yeast superoxide – caloric restriction mimetics inhibiting age-related superoxide in yeast | superoxide response (% of plate mean), % at 10 µM | 330,000 tested, 0.18% active | S. cerevisiae aged cells, superoxide DHE fluorescence; active compounds read low;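 active means superoxide response under a set limit, about three screen SD below normal, cut at about 65% in these data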;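 further: yeast aged for seven days with compound at 30 °C before DHE staining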
LANA-H2B inh – blocks KSHV LANA binding to histone H2A/H2B. cell-free LANA-H2A/H2B peptide, fluorescence polarization. inhibition, % (test concentration not listed). 320,000 tested, 0.6% active. AID 2629; in the data active means inhibition mostly above about 10%, no sharp cut-off; inactive means mostly below about 6.7%
Large screens that a line does not name were inactive.

CC(C)CNC(=O)c1ccccc1NC(=O)Nc1ccccc1	none
COC(=O)[C@]12C[C@H](CC(=O)NCc3ccc(C)o3)C(=O)N(Cc3ccc4c(c3)OCO4)C1=C[C@H](COCc1ccccc1)O[C@@H]2C	none (no result: procasp7 counter, proCasp3 act, Yeast superoxide, LANA-H2B inh)
CCCCC[C@@H]1C=C(C(=O)O)[C@H](c2ccc(Cl)c(Cl)c2)N1S(=O)(=O)c1ccc(C)cc1	LANA-H2B inh 120
CCOc1ccccc1NC(=O)Cn1c(=O)n(-c2ccc(OC)cc2OC)c(=O)c2c(C)c(C(=O)N(CC)CC)sc21	none
S=c1[nH]nc(-c2ccc(Cl)cc2Cl)n1-c1ccc(Cl)cc1	LANA-H2B inh 45
C=CCN=C1NC(c2ccccc2C(F)(F)F)C(C(=O)OC)=C(C)N1Cc1ccc(C(F)(F)F)cc1 (stereo not drawn)	none (no result: procasp7 counter, proCasp3 act, Yeast superoxide, LANA-H2B inh)
Cc1ccc(-c2ccc(/C=C(\C#N)C(=O)Nc3cc(C)nn3-c3ccccc3)o2)cc1	LANA-H2B inh 23 (no result: ASAP1 GAP inh, ARFGAP1 inh)
Cc1ccccc1S(=O)(=O)N1[C@@H](c2ccc(Cl)cc2)C(C(=O)O)=CC[C@H]1c1ccc(Cl)cc1	LANA-H2B inh 60
CN1OC[C@@H]2CN3C(=Nc4cc(C(F)(F)F)cc(C(F)(F)F)c4)Sc4ccccc4[C@@H]3C[C@@H]21	none (no result: procasp7 counter, proCasp3 act, Yeast superoxide, LANA-H2B inh)
Cc1coc2c1c(C)cc1oc(=O)c(CC(=O)NCCCCCC(=O)O)c(C)c12	none
O=c1cc(CN2CCCCCC2)nc2sccn12	LANA-H2B inh active
CCOC(=O)N1CCC(NC(=O)c2cc(S(=O)(=O)N3CCOCC3)ccc2F)CC1	none (no result: ASAP1 GAP inh, ARFGAP1 inh)
CC1(c2ccccc2)CC(C)(C)N(C(N)=O)c2ccccc21 (stereo not drawn)	LANA-H2B inh 22
COc1ccc(C=O)c(OC)c1	LANA-H2B inh 12
Cc1cc(C)cc(NC(=O)Nc2ccccc2N2CCCCC2)c1	LANA-H2B inh 12
C[C@H](CO)N1C[C@H](C)[C@@H](CN(C)C(=O)Nc2cccc(F)c2)OCc2cn(nn2)CCCC1=O	none (no result: procasp7 counter, proCasp3 act, Yeast superoxide, LANA-H2B inh)
CC1(C)Cc2cccc(OC(=O)NCCc3ccc(F)cc3)c2O1	none (no result: procasp7 counter, proCasp3 act, Yeast superoxide, LANA-H2B inh)
O=C(Nc1ccc(N2CCCC2)cc1)c1cc(Br)ccc1Cl	ARFGAP1 inh 32
CCOc1cccc(C=NNC(=O)C(=O)Nc2cccc(C(F)(F)F)c2)c1O	none (no result: procasp7 counter, proCasp3 act, Yeast superoxide, LANA-H2B inh)
O=C(Nc1scc(-c2ccccc2)c1C(=O)O)c1ccc(F)cc1	none
O=C(NCC1CCCO1)c1cccc(S(=O)(=O)Nc2ccc(F)cc2)c1 (stereo not drawn)	LANA-H2B inh 63
Cc1cccc(C(=O)N(Cc2ccc(C)o2)C2CCS(=O)(=O)C2)c1 (stereo not drawn)	none
O=S1(=O)C[C@H](N2CC[C@@H](O)C2)[C@@H](COCc2ccccc2)N1	none (no result: procasp7 counter, proCasp3 act, Yeast superoxide, LANA-H2B inh)
CCNC(=O)N(C)C[C@H]1N[C@@](CC)(C(=O)OC)[C@H]2C(=O)N(Cc3ccccc3)C(=O)[C@@H]12	none
COc1cc(OC)c(OC)cc1CN1CCN(S(=O)(=O)c2ccc(NC(C)=O)cc2)CC1	none
CC(=O)c1sc(NC(=O)CN2C(=O)NC3(CCCC3)C2=O)nc1-c1ccccc1	LANA-H2B inh 18
CC(=O)c1ccc(NS(=O)(=O)c2c(C)cc(C)cc2C)cc1	LANA-H2B inh 19
C[C@@H]1ON(C)[C@H]2C[C@H]3c4cc(-c5ccc(F)cc5)ccc4CCN3C[C@@H]12	none (no result: procasp7 counter, proCasp3 act, Yeast superoxide, LANA-H2B inh)
Cc1nc(CSc2ccc(Cl)cc2)cc(N2CCOCC2)n1	none
Cc1ccc(S(=O)(=O)/N=c2\ccc(Cl)cn2C(F)F)cc1	LANA-H2B inh 17
CCOCCCn1c(=NC(=O)c2cccs2)c(C#N)cc2c(=O)n3cccc(C)c3nc21	LANA-H2B inh 28
Cc1ccc(NC(=O)CSc2nc3ccccc3nc2N2CCCC2)cc1	proCasp3 act 40
CCN(CC)c1ccc2cc(-c3nc4ccccc4[nH]3)c(=O)oc2c1	LANA-H2B inh 27 (no result: ASAP1 GAP inh, ARFGAP1 inh)
CCOC(=O)N1CCC(NC(=O)c2cc(C(=O)Nc3ccc(S(=O)(=O)N4CCOCC4)cc3)ccc2CO)CC1	LANA-H2B inh 17
COc1cccc(C(C)NC(=O)c2c(F)cccc2Cl)c1 (stereo not drawn)	none
O=C(c1cc(C2CC2)on1)N1CCCC(N2CCN(c3ccc(F)cc3)CC2)C1 (stereo not drawn)	LANA-H2B inh 13
O=C(COc1ccccc1)NC1CCCCCCC1	LANA-H2B inh 8.9
CN(CC(=O)Nc1ccccc1Br)C(=O)c1ccncc1	LANA-H2B inh 29
COC(=O)[C@]12C[C@H](CC(=O)N3CCCCC3)C(=O)N(CCC3=CCCCC3)C1=C[C@H](COCc1ccccc1)O[C@@H]2C	none (no result: procasp7 counter, proCasp3 act, Yeast superoxide, LANA-H2B inh)
COc1cc(NC(=O)COc2cc3oc(=O)cc(C)c3cc2Cl)cc(OC)c1OC	LANA-H2B inh 15
O=C1CC(c2c[nH]c3ccccc23)C(=O)N1 (stereo not drawn)	LANA-H2B inh 30
COc1ccc(NC(=O)CSc2nc(N)c(C(=O)Nc3ccc(N(C)C)cc3)s2)cc1	none (no result: ASAP1 GAP inh, ARFGAP1 inh)
COc1ccc(NC(=O)COC(=O)C23CC4CC(CC(Cl)(C4)C2)C3)c(OC)c1	LANA-H2B inh 171
Cc1ccc(/C=N/Nc2cccc3cccnc23)c(O)c1	none
O=C(NCc1ccco1)C1CCC(N2C(=O)C3C4CCC(C4)C3C2=O)CC1 (stereo not drawn)	none
CC(NC(=O)COC(=O)C1CCN(c2ccc(C(F)(F)F)cn2)CC1)c1ccc(Br)cc1 (stereo not drawn)	none
O=S(=O)(Nc1cc(Sc2ncn[nH]2)c(O)c2ccccc12)c1ccccc1	ASAP1 GAP inh 25 (no result: procasp7 counter, proCasp3 act, Yeast superoxide, LANA-H2B inh)
COc1cc(/C=C(\C#N)c2ccccn2)ccc1OCC(=O)Nc1ccc(Br)cc1	none
O=C(COC(=O)CCc1nc2ccccc2c(=O)[nH]1)Nc1ccccc1	LANA-H2B inh 24
CC1CCCN(S(=O)(=O)c2ccc(C(=O)Nc3nnc(C4=COCCO4)o3)cc2)C1 (stereo not drawn)	none
O=C(NCc1ccccc1)[C@@H]1CCCN1C(=O)[C@H]1CCCN1C(=O)c1ccc(F)c(C(F)(F)F)c1	none (no result: procasp7 counter, proCasp3 act, Yeast superoxide, LANA-H2B inh)
C=CCN=C1NC(c2ccc(C(F)(F)F)cc2)C(C(=O)OC)=C(C)N1C (stereo not drawn)	none (no result: procasp7 counter, proCasp3 act, Yeast superoxide, LANA-H2B inh)
C/C(=N/NC(=O)c1ccncc1)c1cc2ccc(O)cc2oc1=O	LANA-H2B inh 87
COc1ccc(OCC(=O)Nc2ccc(S(=O)(=O)N3CCOCC3)cc2)cc1	LANA-H2B inh 28
CCC(c1nnnn1C1CCCC1)N1CCC(C(N)=O)CC1 (stereo not drawn)	LANA-H2B inh 49
CC(=O)N/N=C\c1ccccc1OC/C=C/c1ccccc1	none (no result: procasp7 counter, proCasp3 act)
Cc1cc(C)cc(OCC(=O)Nc2ccccc2N2CCCCC2)c1	none
N/C(=N\N=C\c1ccc(O)c(O)c1)c1nonc1N	LANA-H2B inh 18
